Data set [1] in a line: Inhibition of DENV2 NS2B-NS3 protease using Benzoyl-Nle-Lys-Arg-Arg-AMC as substrate preincubated for 3 mins followed by substrate addition by fluorescence spectrophotometer. Also noted: species or system Dengue virus. The essentials: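 Plasmid-expressed DENV-2 NS2B-NS3 protease was assayed at 37 °C, pH 9.0 (50 mM Tris-HCl, 10 mM NaCl, 20% glycerol, 1 mM CHAPS, 0.04% NaN3). Inhibitor at graded concentrations was preincubated 3 min before 33 µM substrate was added, and fluorescence was read at 356/438 nm. IC50 was derived from remaining activity (vehicle = 100%) versus concentration, as the mean of triplicates.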

In data set [2] the test system is dengue virus type 2. Kind of data set: Antiviral activity against DENV2 infected Vero E6 cells assessed as reduction in viral titer after 48 hrs by plaque assay. It counts as functional, Vero C1008. The note with it: Huh-7, 48 h, in the assay text read “Huh-7” for “Vero E6”. In short, it runs like this:
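Huh-7 cells (10^4/well) were infected with wild-type DENV-2 at MOI 1. Non-toxic compound concentrations were added 1 h later, and cells were incubated 48 h at 37 °C, in triplicate. Virus yield in the supernatant was titred on Vero E6 cells with 10^-1 to 10^-6 dilutions, 7-day plaque development, formaldehyde fixation and crystal violet staining. Titer reduction was judged against an untreated control.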

Data set [3] can be described thus: Cytotoxicity against human HuH7 cells after 48 hrs by cell-titer glo luminescent viability assay. It counts as cell-based, Huh-7.
The test system of data set [4] is dengue virus type 2. The data set can be described thus: Inhibition of DENV2 NS2B-NS3 protease assessed as residual activity up to 200 uM using Benzoyl-Nle-Lys-Arg-Arg-AMC as substrate preincubated for 3 mins followed by substrate addition by fluorescence spectrophotometer.
Data set [5] relates to Dengue virus. The data set can be described thus: Inhibition of DENV2 NS2B-NS3 protease assessed as residual activity at 16 uM using Benzoyl-Nle-Lys-Arg-Arg-AMC as substrate preincubated for 3 mins followed by substrate addition by fluorescence spectrophotometer.
Data set [6] relates to Dengue virus. Kind of data set: Inhibition of DENV2 NS2B-NS3 protease assessed as residual activity at 20 uM using Benzoyl-Nle-Lys-Arg-Arg-AMC as substrate preincubated for 3 mins followed by substrate addition by fluorescence spectrophotometer.
Data set [7] concerns Dengue virus. The data set can be described thus: Inhibition of DENV2 NS2B-NS3 protease assessed as residual activity at 200 uM using Benzoyl-Nle-Lys-Arg-Arg-AMC as substrate preincubated for 3 mins followed by substrate addition by fluorescence spectrophotometer.
Data set [8] has as its system dengue virus type 2. Kind of data set: Inhibition of DENV2 NS2B-NS3 protease assessed as residual activity at 15 uM using Benzoyl-Nle-Lys-Arg-Arg-AMC as substrate preincubated for 3 mins followed by substrate addition by fluorescence spectrophotometer.

What is called IC50 is the midpoint of a concentration-inhibition curve. Low readings indicate higher potency, high ones lower potency. A word on the EC50: it is the concentration that produces a half-maximal response. As a reminder, the CC50 is the concentration at which the toxic effect on the cells reaches its halfway point. A low value points to greater toxicity to the cells.

Peptide text beside a SMILES is read from it. * marks the point of attachment. pNA = O=[N+]([O-])c1ccc(N*)cc1

In data set [1], `CSCC[C@H](N)C(=O)N1CCC[C@H]1C(=O)Nc1ccc([N+](=O)[O-])cc1` (H-Met-Pro-pNA) returned an IC50 of 1200 nM. Moreover, the 50% effective concentration (EC50) in the data set on dengue virus type 2 [2] turned out to be 38.7 µM. The CC50 at 48 h in data set [3] is above 100 µM. With `CC(C)c1ccc([C@H]2N(c3ccc([N+](=O)[O-])cc3)C(=O)[C@@H]3CCCN32)cc1`, in the data set on dengue virus type 2 [4], the Activity is above 50%. Regarding `O=C1[C@@H]2CCCN2[C@@H](c2ccc(Cl)cc2)N1c1ccc([N+](=O)[O-])cc1`, the Activity in the data set with dengue virus type 2 [4] was above 50%.

Turning to `O=C1[C@@H]2CCCN2[C@H](c2ccc([N+](=O)[O-])cc2)N1c1ccc([N+](=O)[O-])cc1`, the Activity in the data set on dengue virus type 2 [4] is above 50%.

`C[C@H]1N(c2ccc([N+](=O)[O-])cc2)C(=O)[C@@H]2CCCN21`: in the data set on Dengue virus [5], the Activity is 58%.

With `COc1ccc([C@H]2N(c3ccc([N+](=O)[O-])cc3)C(=O)[C@@H]3CCCN32)cc1`, the Activity with dengue virus type 2 [4] was above 50%. For the compound `O=C1[C@@H]2CCCN2[C@@H](c2cccc([N+](=O)[O-])c2)N1c1ccc([N+](=O)[O-])cc1`, the Activity with dengue virus type 2 [4] is above 50%.

Take `O=C1[C@@H]2CCCN2[C@@H](Cc2ccc([N+](=O)[O-])cc2)N1c1ccc([N+](=O)[O-])cc1`: the Activity in the data set on dengue virus type 2 [4] is above 50%. On to `O=C1[C@@H]2CCCN2[C@@H](Cc2ccccc2)N1c1ccc([N+](=O)[O-])cc1`, for which, in the data set with Dengue virus [6], the Activity is 58%. In the case of `O=C1[C@@H]2CCCN2CN1c1ccc([N+](=O)[O-])cc1`, the Activity in the data set with Dengue virus [5] turned out to be 61%. For the compound `O=C1[C@@H]2CCCN2[C@H](c2ccc(Cl)cc2)N1c1ccc([N+](=O)[O-])cc1`, in the data set with dengue virus type 2 [4], the Activity is above 50%.

On to `O=C1[C@@H]2CCCN2[C@@H](c2ccccc2)N1c1ccc([N+](=O)[O-])cc1`, for which the Activity in the data set with Dengue virus [7] amounted to 33%. Take `O=C1[C@@H]2CCCN2[C@@H](c2ccc(C(F)(F)F)cc2)N1c1ccc([N+](=O)[O-])cc1`: the Activity in the data set on dengue virus type 2 [4] is above 50%. As for `O=C1[C@@H]2CCCN2[C@@H](c2ccc([N+](=O)[O-])cc2)N1c1ccc([N+](=O)[O-])cc1`, in data set [1], half-maximal inhibition (IC50) was put at 1200 nM. Moreover, the Activity in the data set on dengue virus type 2 [8] was found to be 32%. In the data set with dengue virus type 2 [2], the concentration for a half-maximal effect (EC50) is 39.4 µM. The compound further returned a CC50 at 48 h in data set [3] above 100 µM.

As to `CC[C@H]1N(c2ccc([N+](=O)[O-])cc2)C(=O)[C@@H]2CCCN21`, the Activity with Dengue virus [5] was 40%. `O=C1[C@@H]2CCCN2[C@H](c2ccc(C(F)(F)F)cc2)N1c1ccc([N+](=O)[O-])cc1`: the Activity with dengue virus type 2 [4] was above 50%. Regarding `CC(C)[C@H]1N(c2ccc([N+](=O)[O-])cc2)C(=O)[C@@H]2CCCN21`, the Activity in the data set on Dengue virus [5] came to 66%.

Values taken from ChEMBL document CHEMBL4041495, “Identification of fused bicyclic derivatives of pyrrolidine and imidazolidinone as dengue virus-2 NS2B-NS3 protease inhibitors” (Eur J Med Chem, 2017).
